Screening results (PubChem BioAssay)
MBD2 inh: inhibitors of MBD2 binding to methylated DNA, primary screen, biochemical, TR-FRET, DNA-binding domain, human | AID 686964, 2013 | MBD2 binding to methylated oligonucleotide | Methyl-CpG-binding domain protein 2 (Homo sapiens), Q9UBB5 | inhibition, % at 4.4 µM | 370,000 compounds, 0.31% hits; in the data active = inhibition above about 13%
UHRF1 MBD2 ctr: UHRF1 methylated DNA binding inhibitors, primary screen, counter-screen for MBD2 inhibitor project, biochemical, TR-FRET, human UHRF1, single concentration; E3 ubiquitin-protein ligase UHRF1 (Homo sapiens), Q96T88; UHRF1 binding to methylated oligo; inhibition, % at 4.4 µM; 370,000 compounds, 0.75% hits; in the data active = inhibition above about 21%;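 also: UHRF1 SRA domain binding a hemimethylated CpG hairpin DNA probe; 0% = median of test compound wells and 100% = reference inhibitor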
LEDGF integ inh: blockers of LEDGF/p75-dependent integrase strand transfer – biochemical, TR-FRET, high throughput, primary screen. TR-FRET IN-LEDGF/p75 DNA integration, Eu/Cy5. inhibition, % at 3.7 µM. 370,000 compounds, 0.64% hits. AID 743269, 2014;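 active = inhibition above the screen-wide mean plus 3 SD, cut at about 13% in these data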;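 also: signal is the Cy5 over europium emission ratio at 671 and 618 nm; 0% = plate median of compound wells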
rCAG binder: binders of r(CAG) RNA repeats, primary screen, biochemical, fluorescence. 370,000 compounds, 1.3% hits. inhibition, % at 3 µM. r(CAG) RNA repeat, TO-PRO-1 dye displacement fluorescence. AID 651821, 2012;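 active = inhibition above the plate cutoff, the mean of all test compounds on that plate plus 3 SD, cut at about 35% in these data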;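 also: 0% = DMSO alone and 100% = 100 µM mitoxantrone as full dye displacement; higher means more dye released from RNA so lower well fluorescence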
ATG4B inh: ATG4B protease inhibitors, primary screen, biochemical, fluorescence, uHTS; inhibition, % at 8.33 µM; ATG4B cleavage of LC3-PLA2, NBD-HPC fluorescence, 1 h; 340,000 compounds, 0.51% hits; in the data active = inhibition above about 40%
CSN inh: inhibitors of CSN-mediated cullin deneddylation, primary screen, biochemical, fluorescence polarization, uHTS | COP9 signalosome complex subunit 5 (Homo sapiens), Q92905 | Purified CSN, SCF-Nedd8-OG deneddylation | inhibition, % at 12.5 µM | 360,000 compounds, 0.38% hits | AID 651999, 2013;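 active = pattern-corrected inhibition above about 35%, with an unprinted fluorescence ratio check between 0.5 and 1.5, limit read from the data, passing the limit was not always enough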;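 also: 0% = enzyme with substrate and 100% = substrate without enzyme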
Target sequence (Q92905 whole entry, looked up, one chain of several): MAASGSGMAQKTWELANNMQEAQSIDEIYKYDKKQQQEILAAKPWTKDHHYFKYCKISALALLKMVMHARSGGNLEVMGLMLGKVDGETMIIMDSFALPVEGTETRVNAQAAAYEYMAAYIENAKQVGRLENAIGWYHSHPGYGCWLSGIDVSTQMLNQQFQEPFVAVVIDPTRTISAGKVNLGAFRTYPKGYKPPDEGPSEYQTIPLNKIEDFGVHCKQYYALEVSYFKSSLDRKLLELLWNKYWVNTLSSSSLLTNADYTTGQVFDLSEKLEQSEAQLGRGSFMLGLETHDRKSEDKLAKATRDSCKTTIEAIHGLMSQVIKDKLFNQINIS
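test system = HEK293T-derived human Csn5 enzyme | amount = 0.24 nM Csn5 enzyme, final concentration | medium = Tris/NaCl/DTT buffer, pH 7.5 | schedule = 90 min reaction at room temperature | signal = FP | evaluation = inhibition of Csn5 cleavage, % | compound dosing = single dose of 12.5 µM compound with 0.25% DMSO | probe or stimulus = 10 nM SCFSkp2-Nedd8OG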
* marks the source's active call; other numbers are inactive results; . = no result shown. Compounds with a hit are over-represented: about 3.1% of the library has one in this group of screens.

SMILES | MBD2 inh | UHRF1 MBD2 ctr | LEDGF integ inh | rCAG binder | ATG4B inh | CSN inh
NNC(=O)C1CC1(c1ccccc1)c1ccccc1 (stereo unspecified) | 5 | 23* | -3 | -1 | -8 | 3
CCOC(=O)N1CCC2(CC1)NCCc1c2[nH]c2ccccc12 | -3 | 25* | 0 | -7 | -2 | -1
Cc1cc(OCCN2CCOCC2)ccc1Cl | 4 | 22* | 0 | -9 | -4 | -2
C=CC(=O)Nc1cccc(Oc2ccnc3[nH]ccc23)c1 | . | . | . | . | 15 | 122*
Cc1[nH]n(-c2cccc(Cl)c2)c(=O)c1-c1ccccc1 | -3 | 39* | -1 | 10 | -4 | 3
Fc1ccccc1CNc1ccc(Cl)c(Cl)c1 | 1 | 25* | -3 | 1 | 37 | -3
CC(C)CCNc1nnnc2c1sc1nc(N3CCOCC3)c3c(c12)CC(C)(C)SC3 | 3 | 0 | -1 | -2 | -12 | 60*
Cc1ccc(NC(=O)COC(=O)c2ccc3ncsc3c2)c(C)c1 | 0 | 22* | -1 | 4 | . | -4
CCC1CCCCN1CCCNC(=O)c1cn(C)c2ccc(S(=O)(=O)N(C)C3CCCCC3)cc2c1=O (stereo unspecified) | 6 | 23* | 6 | 1 | -1 | 5
COC(=O)C[C@H]1CC[C@@H]2[C@@H](COc3ccc(NC(=O)c4ccccc4)cc3C(=O)N2C)O1 | -4 | -2 | 1 | 0 | . | .
COc1cc(/C=C2\CCCc3c2nc2ccccc2c3C(=O)O)cc(Br)c1O | 0 | -2 | -3 | 3 | -5 | 4
COc1ccc(C(=O)Nc2ccc3c(c2)C(=O)N(C)[C@H]2CC[C@H](CC(=O)NCC4CC4)O[C@@H]2CO3)cc1 | 13 | 8 | 3 | 3 | . | .
O=C(NC1CC1)c1cccc2c1C(=O)c1ccc(N3CCC(N4CCCCC4)CC3)cc1S2(=O)=O | -16 | -12 | 1 | 1 | . | 43*
COC(=O)c1ccccc1NC(=O)CSc1nnnn1CC(=O)O | -5 | -2 | 4 | 2 | 3 | -3
FC(F)(F)c1ccc2nc(CNc3nc(N4CCOCC4)nc4c3ncn4-c3ccsc3)[nH]c2c1 | 2 | -1 | 6 | . | . | .
COC(=O)[C@]12C[C@H](CC(=O)NCc3ccc(C)o3)C(=O)N(Cc3ccco3)C1=C[C@H](COCc1ccccc1)O[C@@H]2C | -4 | 4 | 6 | 7 | . | .
CC(Sc1ccccc1)C(=O)NCCc1ccccc1 (stereo unspecified) | 4 | 0 | 0 | -7 | 0 | 50*
COc1ccc(C(=O)NCCSCc2ccccc2)cc1OC | 2 | 0 | 1 | -6 | -1 | -5
Cc1c(N=C2SC(CC(=O)Nc3ccccc3)C(=O)N2CCN2CCOCC2)c(=O)n(-c2ccccc2)n1C (stereo unspecified) | 3 | 28* | 1 | 0 | -2 | 0
Cn1cccc1C(C(=O)NC1CCCCC1)N(C(=O)Cc1cccs1)C1CC1 (stereo unspecified) | 1 | 37* | -1 | -6 | -3 | 4
O=C(O)c1cc(S(=O)(=O)N2CCCCC2)sc1Cl | 0 | 5 | -1 | -1 | -3 | 0
O=C(Nc1ccc(F)cc1)Nc1ccccc1NS(=O)(=O)c1cccs1 | -6 | -2 | 4 | 19 | 2 | 3
CC(COc1cccc(Cl)c1)CN1CCC(C(O)(c2ccccc2)c2ccccc2)CC1 (stereo unspecified) | 1 | -4 | -2 | 3 | . | .
O=C(Nc1ccc2nc(-c3ccco3)c(-c3ccco3)nc2c1)N1CCCCCC1 | . | . | . | . | 47* | .
O=C(N/N=C/c1ccco1)c1cc([N+](=O)[O-])cc([N+](=O)[O-])c1 | -2 | -2 | 1 | 5 | 4 | -9
SMILES | MBD2 inh | UHRF1 MBD2 ctr | LEDGF integ inh | rCAG binder | ATG4B inh | CSN inh
O=C(Cn1c(=O)oc2cc(S(=O)(=O)N3CCCCC3)ccc21)N1CCCCC1 | -4 | 52* | 1 | -4 | -4 | -2
CCC[C@H]1[C@@H](OC(=O)NCc2ccc(C)o2)CC[C@@]23CCCN2C(=O)CCC[C@@H]13 | -4 | -1 | 1 | . | . | .
CCCCCC(=O)NC1CCCCN(Cc2ccc(C)cc2)C1=O (stereo unspecified) | -4 | -1 | -1 | -1 | . | .
COc1cc(/C=C2/N=C(c3ccccc3)OC2=O)c(F)cc1OCc1ccccc1 | -3 | 0 | 2 | 40* | 11 | 5
COCO[C@@H]1CC(CO)=C[C@H]2OCO[C@H]21 | -1 | 0 | 0 | . | . | .
CCNC(=S)N/N=C/c1cn(Cc2ccc(F)cc2)c2ccccc12 | -2 | -1 | -2 | 8 | 8 | 1
COc1cc(NC(=O)c2cnn3c(C)cc(C)nc23)cc(OC)c1OC | 2 | 7 | 6 | . | . | .
COc1ccccc1Cc1c(-c2ccc(OC)c(OC)c2)nc2ccc(C)cn12 | 3 | 14 | -1 | 2 | . | 1
Cc1nnc(SCC2=C(C(=O)O)N3C(=O)C(NC(=O)Cn4cnnn4)C3SC2)s1 (stereo unspecified) | 5 | -4 | 5 | 6 | 4 | -3
COc1cc(NC(=O)c2noc3c2CCC3)c(OC)cc1Cl | 0 | 28* | 7 | 11 | -1 | 33
O=C(NNc1ccccc1[N+](=O)[O-])Nc1ccc(Cl)c(Cl)c1 | 0 | 1 | -3 | 10 | 6 | -2
COc1ccc(OC)c(NC(=O)CSc2nc3[nH]c(=O)[nH]c(=O)c3s2)c1 | 1 | 4 | 4 | 37* | 0 | -2
COc1ccc(S[C@]2(C(=O)NC(C)C)CC(=O)N[C@@H]2c2ccc(OC)cc2)cc1 | -3 | 0 | 2 | 0 | . | .
COCC1CCCCN1C(=O)c1cccc(OC2CCN(S(C)(=O)=O)CC2)c1 (stereo unspecified) | 3 | 31* | -3 | -5 | 0 | 2
CN1CCN(c2nc(-c3ccc(C(C)(C)C)cc3)nc3ccccc23)CC1 | 9 | 22* | 1 | -4 | -3 | -1
Cc1ccccc1-c1ccc2c(c1)[C@@H]1C[C@H](N(C)C(=O)c3ccco3)[C@H]([C@H](C)O)CN1CC2 | 0 | -3 | 3 | 4 | . | .
CCCOC(=O)c1c(NC(=O)C2C3C=CC(C3)C2C(=O)O)sc2c1CCC(C)C2 (stereo unspecified) | 3 | 7 | 8 | 15 | -8 | 0
O=C(NNC(=O)C1CCN(Cc2ccc(F)cc2Cl)CC1)Nc1ccc([N+](=O)[O-])cc1 | -2 | 29* | 6 | 6 | -7 | 2
CN(C(=S)NC(=O)C12CC3CC(CC(C3)C1)C2)c1ccc(O)cc1 | -9 | 6 | 15* | 8 | -9 | 1
